In one assay the test system is Entamoeba histolytica. Description: Antiamoebic activity against trophozoite stage of Entamoeba histolytica HM-1:IMSS assessed as growth inhibition after 48 hrs by microdilution method. It counts as functional, organism-based. The gist of the method:
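Axenic log-phase HM1:IMSS trophozoites grown in BI-S-33 medium with 20% calf serum, viability counted by trypan blue, seeded at 10⁵/mL (100 µL per well). Compounds dissolved in 0.1% DMSO, two-fold serial dilutions in medium. Incubated 37 °C, 48 h, then WST-1 added for 4 h at 37 °C, OD 490 nm. IC50 by linear regression of % inhibition versus concentration, duplicate, mean ± SD.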

Assay [1] in a line: Selectivity index, ratio of IC50 for african green monkey Vero cells to IC50 for trophozoite stage of Entamoeba histolytica HM-1:IMSS. The gist of the method: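 Computed as VERO toxicity IC50 divided by the E. histolytica IC50, where each IC50 is the concentration that kills 50% of the respective cells.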
The test system of another assay is Vero. Description: Cytotoxicity against african green monkey Vero cells assessed as cell viability after 48 hrs by WST-1 assay. It counts as cell-based. The settings on record: Chlorocebus sabaeus. The essentials:
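VERO cells in MEM with 0.1 mM nonessential amino acids, 1 mM pyruvate and 10% FBS, 37 °C, 5% CO₂. Plated at 10⁴ cells/well, 24 h before dosing. Compounds diluted in complete medium to 0.1–100 µM, 48 h exposure against an untreated control. WST-1 added for 4 h at 37 °C. Quadruplicate, repeated twice, mean ± SD, ANOVA.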

[2] abbreviates: Entamoeba histolytica, HM-1:IMSS, 48 h, read-out: IC50.

Where only a bound is given, the exact number is not on record here.

Take `CCOC(=O)c1ccc2c(c1)[n+]([O-])c(C(=O)OCC)c(-c1ccccc1)[n+]2[O-]`: the IC50 with Entamoeba histolytica (setting [2]) was found to be 7.13 µM.

For the molecule `CCOC(=O)c1ccc2c(c1)[n+]([O-])c(C(=O)OCc1ccccc1)c(C)[n+]2[O-]`, the IC50 result in the assay on Entamoeba histolytica was “ND(Insoluble)”.

Take `COC(=O)c1ccc2no[n+]([O-])c2c1`: the IC50 with Entamoeba histolytica (setting [2]) worked out at 74.5 µM.

Consider `COC(=O)c1ccc2c(c1)[n+]([O-])c(C(C)=O)c(C)[n+]2[O-]`, for which, in assay [1], the “Ratio IC50” value is reported as >70.92. Further, the IC50 in the assay on Vero was > 100 µM; in the assay with Entamoeba histolytica (setting [2]), 1.41 µM.

Regarding `CCOC(=O)Cc1c(C(=O)OCC)[n+]([O-])c2cc(C(=O)OC)ccc2[n+]1[O-]`, the IC50 in the assay on Entamoeba histolytica (setting [2]) came out at 1.91 µM.

Turning to `CCOC(=O)c1ccc2c(c1)[n+]([O-])c(C(=O)c1ccc3ccccc3c1)c(C(F)(F)F)[n+]2[O-]`, in the assay on Entamoeba histolytica, the IC50 entry is on record as “ND(Insoluble)”.

In the case of `COC(=O)c1ccc2c(c1)[n+]([O-])c(C(=O)C(C)C)c(C(F)(F)F)[n+]2[O-]`, the “Ratio IC50” value in assay [1] is on record as 3.7. Further, the values for the IC50 in the assay with Vero and with Entamoeba histolytica (setting [2]) were 6.97 µM and 1.88 µM, respectively.

As to `CCOC(=O)c1ccc2c(c1)[n+]([O-])c(C(=O)c1cccs1)c(C(F)(F)F)[n+]2[O-]`, in assay [1], the “Ratio IC50” value stood at 2.69. In addition, the IC50 was 6.74 µM with Vero and 2.5 µM with Entamoeba histolytica (setting [2]).

For the molecule `CCOC(=O)c1ccc2c(c1)[n+]([O-])c(C(N)=O)c(C)[n+]2[O-]`, the “Ratio IC50” value in assay [1] is on record as >68.02. Also, the IC50 is > 100 µM in the assay on Vero and 1.47 µM with Entamoeba histolytica (setting [2]).

With `COC(=O)c1ccc2c(c1)[n+]([O-])c(C(=O)c1ccccc1)c(C(F)(F)F)[n+]2[O-]`, the half-maximal inhibitory concentration (IC50) in the assay with Entamoeba histolytica (setting [2]) amounted to 6.07 µM.

`O=C(O)c1ccc2no[n+]([O-])c2c1`: the IC50 entry with Entamoeba histolytica was “ND(Insoluble)”.

Regarding `CCOC(=O)c1ccc2c(c1)[n+]([O-])c(C(=O)OC)c(C)[n+]2[O-]`, the “Ratio IC50” value in assay [1] is recorded as >53.19. For the same molecule, the IC50 in the assay with Vero was > 100 µM; with Entamoeba histolytica (setting [2]) it was 1.88 µM.

For `COC(=O)c1ccc2c(c1)[n+]([O-])c(C(=O)OC(C)(C)C)c(C)[n+]2[O-]`, in the assay with Entamoeba histolytica, the 50% inhibitory concentration (IC50) result is given as “ND(Insoluble)”.

Turning to `CCOC(=O)c1ccc2c(c1)[n+]([O-])c(C(=O)OCC)c(C)[n+]2[O-]`, the IC50 with Entamoeba histolytica (setting [2]) was 4.18 µM.

For the molecule `CCOC(=O)c1c(-c2ccccc2)[n+]([O-])c2ccc(C(=O)OC)cc2[n+]1[O-]`, in the assay with Entamoeba histolytica (setting [2]), the IC50 stood at 12.2 µM.

`COC(=O)c1ccc2c(c1)[n+]([O-])c(C(=O)c1ccccc1)c(C)[n+]2[O-]`: the IC50 in the assay with Entamoeba histolytica (setting [2]) turned out to be 3.43 µM.

With `COC(=O)c1ccc2c(c1)[n+]([O-])c(C(C)=O)c(C(F)(F)F)[n+]2[O-]`, in assay [1], the “Ratio IC50” value amounted to 2.14. Besides, the figures for the IC50 in the assay on Vero and with Entamoeba histolytica (setting [2]) were 3.28 µM and 1.53 µM, respectively.

Take `COC(=O)c1ccc2c(c1)[n+]([O-])c(C(=O)c1cccs1)c(C(F)(F)F)[n+]2[O-]`: the “Ratio IC50” value in assay [1] was 16.74. The IC50 was 5.86 µM in the assay on Vero and 0.35 µM in the assay on Entamoeba histolytica (setting [2]).

With `CC(=O)Oc1ccccc1C(=O)Nc1ncc([N+](=O)[O-])s1` [NITAZOXANIDE], the “Ratio IC50” value in assay [1] was found to be 2.75. The IC50 is 10.7 µM with Vero and 3.9 µM with Entamoeba histolytica (setting [2]).

Turning to `CCOC(=O)c1ccc2c(c1)[n+]([O-])c(C(C)=O)c(C(F)(F)F)[n+]2[O-]`, in assay [1], the “Ratio IC50” value is 6.6. Further, the IC50 in the assay on Vero turned out to be 13.1 µM; in the assay on Entamoeba histolytica (setting [2]), 1.98 µM.

For `CCOC(=O)c1ccc2c(c1)[n+]([O-])c(C(=O)c1ccccc1)c(C)[n+]2[O-]`, the “Ratio IC50” value in assay [1] is >51.81. Moreover, the IC50 in the assay with Vero was > 100 µM; in the assay with Entamoeba histolytica (setting [2]), 1.93 µM.

Consider `CCOC(=O)c1c(C)[n+]([O-])c2ccc(C(=O)OC)cc2[n+]1[O-]`, for which, in assay [1], the “Ratio IC50” value is on record as >50.25. For the same molecule, the figures for the IC50 in the assay on Vero and with Entamoeba histolytica (setting [2]) were > 100 µM and 1.99 µM, respectively.

For `[O-][n+]1onc2ccccc21` [BENZO[C][1,2,5]OXADIAZOLE 1-OXIDE], in the assay with Entamoeba histolytica (setting [2]), the half-inhibitory concentration (IC50) turned out to be 12 µM.

Turning to `Cc1ncc([N+](=O)[O-])n1CCO` [METRONIDAZOLE], in assay [1], the “Ratio IC50” value is listed as >22.22. Moreover, the IC50 was > 100 µM in the assay with Vero and 4.5 µM in the assay on Entamoeba histolytica (setting [2]).

Turning to `CCOC(=O)c1ccc2no[n+]([O-])c2c1`, the IC50 in the assay with Entamoeba histolytica (setting [2]) worked out at 221 µM.

Consider `CCOC(=O)c1ccc2c(c1)[n+]([O-])c(C(=O)c1ccco1)c(C(F)F)[n+]2[O-]`, for which the IC50 with Entamoeba histolytica (setting [2]) was 3.81 µM.

Regarding `CCOC(=O)c1ccc2c(c1)[n+]([O-])c(C(=O)CC)c(C(F)(F)F)[n+]2[O-]`, the IC50 with Entamoeba histolytica (setting [2]) came out at 18.1 µM.

As to `COC(=O)c1ccc2c(c1)[n+]([O-])c(C(=O)c1ccc3ccccc3c1)c(C(F)(F)F)[n+]2[O-]`, the IC50 with Entamoeba histolytica (setting [2]) came to 5.29 µM.

For the molecule `COC(=O)c1ccc2c(c1)[n+]([O-])c(C(=O)Nc1ccccc1)c(C)[n+]2[O-]`, the IC50 in the assay with Entamoeba histolytica (setting [2]) is 4.14 µM.

As to `CCOC(=O)c1ccc2c(c1)[n+]([O-])c(C(=O)Nc1ccccc1)c(C)[n+]2[O-]`, the 50% inhibitory concentration (IC50) entry with Entamoeba histolytica is recorded as “ND(Insoluble)”.

Regarding `COC(=O)c1ccc2c(c1)[n+]([O-])c(C(=O)OC)c(C)[n+]2[O-]`, the IC50 in the assay on Entamoeba histolytica (setting [2]) amounted to 4.17 µM.

The values above are taken from ChEMBL document CHEMBL2413057, “Synthesis and in vitro evaluation of new ethyl and methyl quinoxaline-7-carboxylate 1,4-di-N-oxide against Entamoeba histolytica” (Bioorg Med Chem, 2013).
